Assay outcomes deposited in PubChem by The Scripps Research Institute Molecular Screening Center.
TAAR1 antag – human TAAR1 antagonists, primary screen, Fluo-8 calcium fluorescence, CHO RD-HGA16 cells; Trace amine-associated receptor 1 (Homo sapiens), Q96RJ0; antagonist; inhibition, % at 3 µM; actives 1.5% (n = 360,000);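 active = inhibition above a per-plate cutoff, the mean inhibition of test compounds on that plate plus 3 SD, cut at about 49% in these data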;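 also: 0% = DMSO plus EC80 beta-PEA response and 100% = DMSO alone without agonist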
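Material: RD-HGA16 CHO cells with stable hTAAR1 and Gα16; Dosing: single nominal final test compound concentration of 3 µM; Schedule: seeding 17-24 h prior, 75-min 37 °C, 30-min RT dye loading; Detection: kinetic Fluo-8 calcium fluorescence measurement; Measure: % inhibition from peak post-agonist over basal fluorescence ratio; Benchmarks: vehicle and agonist controls.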
TAAR1 ag – human TAAR1 agonists, primary screen, Fluo-8 calcium fluorescence, CHO RD-HGA16 cells; vehicle wells 0%, saturating PEA agonist 100%; actives 0.99% (n = 360,000); AID 624467, 2012; activation, % at 3 µM;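 active = activation above the mean activation of all test compounds in the run plus 3 SD, cut at about 38% in these data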
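Benchmarks: low control DMSO, high control PEA (EC100); System: CHO RD-HGA16 cells carrying human TAAR1 plus Gα16; Detection: Fluo-8 fluorescence, 5 s baseline then 140 s kinetic read; Schedule: 17-24 h plating, Fluo-8 75 min 37 °C, 30 min RT; Read-out basis: % activation from peak over basal fluorescence ratio, DMSO-to-PEA scaled.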
V1aR counter – agonists of human V1a receptor, primary screen, counter-screen for OXTR agonist project, fluorescence, CHO-V1R cells; Fluo-8 calcium fluorescence, agonist mode; 0% DMSO, 100% 3 nM vasopressin; activation, % at 3 µM; actives 0.25% (n = 320,000); AID 2797, 2010;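 active = activation above the mean activation of all tested compounds plus 3 SD, per screening run, cut at about 20% in these data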;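 also: signal is peak over basal fluorescence ratio across a 100 second FLIPR read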
OXTR potentiator – human OXTR potentiators, primary screen, fluorescence, CHO-OTR cells, Fluo-8 calcium; Fluo-8 calcium fluorescence, potentiator mode; 0% = oxytocin EC15, 100% = EC100; activation, % at 3 µM; Oxytocin receptor (Homo sapiens), P30559; actives 0.061% (n = 320,000);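 active = activation above that plate's cutoff, the mean activation of tested compounds plus 3 SD, cut at about 6.6% in these data, passing the limit was not always enough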;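 also: 100% uses oxytocin at 75 nM as the full agonist control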
Target sequence (P30559 whole entry, looked up): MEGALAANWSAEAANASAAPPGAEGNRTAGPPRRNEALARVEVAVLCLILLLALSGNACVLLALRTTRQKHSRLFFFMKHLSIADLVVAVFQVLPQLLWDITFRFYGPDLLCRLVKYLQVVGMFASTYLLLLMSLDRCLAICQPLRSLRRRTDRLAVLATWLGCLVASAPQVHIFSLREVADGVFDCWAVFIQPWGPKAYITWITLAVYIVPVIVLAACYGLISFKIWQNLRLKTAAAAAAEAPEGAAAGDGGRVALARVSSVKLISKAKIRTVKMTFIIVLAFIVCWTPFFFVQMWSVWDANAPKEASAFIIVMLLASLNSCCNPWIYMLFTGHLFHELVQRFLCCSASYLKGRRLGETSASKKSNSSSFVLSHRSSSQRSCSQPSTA
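assay system = CHO-OTR cells, human receptor | schedule = compound 6 min at room temperature before oxytocin, 100 s read | detection = Fluo-8 intracellular calcium fluorescence, ex 470-495, em 515-575 nm | evaluation = normalized max/min fluorescence ratio, % activation | control set = EC15 oxytocin alone as 0%, 75 nM oxytocin (EC100) as 100%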
OXTR agonist – human OXTR agonists, primary screen, fluorescence, CHO-OTR cells, Fluo-8 calcium; activation, % at 3 µM; Fluo-8 calcium fluorescence; normalized: DMSO 0%, oxytocin 100%; actives 0.32% (n = 320,000); Oxytocin receptor (Homo sapiens), P30559;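 active = activation above the mean of all tested compounds plus 3 SD, cutoff set per screening run, cut at about 20% in these data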;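 also: peak over basal fluorescence ratio from a 100 s FLIPR kinetic read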
OXTR agonist cf – human OXTR agonists, confirmation, fluorescence, CHO-OTR cells, triplicate. actives 20% (n = 390). Fluo-8 calcium fluorescence, agonist. shares compounds with OXTR agonist. AID 434963, 2010. activation, % at 3 µM;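 active = mean activation above about 20% derived from the earlier single-dose screen, limit read from the data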;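 also: peak over minimum fluorescence ratio per well during a 100 second FLIPR read; 0% = DMSO alone and 100% = oxytocin high control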
V1aR counter 3x – V1a receptor agonists, calcium signal, counter-screen for OXTR agonist project, triplicate, fluorescence, CHO-V1R cells; activation, % at 3 µM; Fluo-8 calcium fluorescence; shares compounds with OXTR agonist; actives 10% (n = 390);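 active = mean activation over triplicate exceeds the hit threshold set in the earlier primary screen, cut at about 20% in these data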;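 also: peak over basal fluorescence ratio within a 100 second read; 0% = DMSO alone and 100% = 3 nM vasopressin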
The depositor's hits bear a star; . = no result given. Sampled rows, rich in hits. Any-hit rate of the full collection: about 2.3%.

SMILES	TAAR1 antag	TAAR1 ag	V1aR counter	OXTR potentiator	OXTR agonist	OXTR agonist cf	V1aR counter 3x
O=C(/C=C/c1cccc([N+](=O)[O-])c1)c1ccc([N+](=O)[O-])o1	68*	50*	1	15	0	.	.
CC(C)(C)CC(C)(C)NCC(O)COc1c(F)cc(Br)cc1F (stereo not drawn)	4	47*	14	-19	23*	2	0
Cc1ccc(Oc2ccc(OCC(=O)OC3CCS(=O)(=O)C3)cc2)cc1 (stereo not drawn)	.	.	16	-16	25*	2	6
COc1cccc(NC(=O)CCc2nnc3ccc(N4CCN(c5cccc(OC)c5)CC4)nn23)c1	.	.	0	-9	0	.	.
O=C1NC(=O)C(c2ccccc2[N+](=O)[O-])=C1Nc1ccc(O)c(Cl)c1	-8	2	0	-4	0	.	.
CS(=O)(=O)N1CCCC(c2nc(-c3ccc(S(=O)(=O)NCc4ccccc4)cc3)no2)C1 (stereo not drawn)	.	.	13	-9	20*	12	11
CC(=O)/C=C(\C)Nc1c(C)n(C)n(-c2ccccc2)c1=O	15	6	-1	-4	0	.	.
COc1ccc(CC(=O)NC(=S)Nc2ccc(S(=O)(=O)NC(C)(C)C)cc2)cc1	31	53*	17	-23	20*	17	15
C=CCNc1ncnc2c1[nH]c1ccc(Cl)cc12	10	23	12	-6	22*	12	10
CCCn1c(C(O)c2cc(OC)c(OC)c(OC)c2)nc2ccccc21 (stereo not drawn)	-13	4	1	-1	0	.	.
COc1ccc(C(CCNCc2ccc(OC(C)C)cc2)c2ccccc2OC)cc1 (stereo not drawn)	38	38*	15	-18	22*	12	9
C[C@H]1CN([C@@H](C)CO)C(=O)CCCn2nncc2CO[C@@H]1CN(C)Cc1ccc(Cl)c(Cl)c1	-4	0	.	.	.	.	.
COc1ccc(-c2nc3ccc(C)cn3c2NCc2ccc3c(c2)OCO3)cc1	32	6	1	-11	-2	.	.
C=CC[C@H](CC(=O)N(CCO)Cc1ccccc1)C(=O)NC[C@H](OC(=O)[C@@H](CC=C)Cc1ccc(F)cc1)c1ccccc1	90*	28	5	-10	4	.	.
Cc1ccccc1OCC(=O)Nc1ccc(N2CCN(C)CC2)c(Cl)c1	7	39*	13	-13	20*	3	2
CSc1nsc2nc(=O)c(/C=C3\C(C)=Nc4ccccc43)c(N)n12	-8	-3	.	.	.	.	.
O=C(CCNC(=O)c1ccccc1Cl)NCC(c1ccco1)N1CCCC1 (stereo not drawn)	4	0	0	2	0	.	.
CCOC(=O)c1c(C)n(-c2ccc(C)cc2)c2ccc(OCC(O)CNCC3CCCO3)cc12 (stereo not drawn)	.	.	10	-11	20*	9	3
CN(c1ccccc1)S(=O)(=O)c1cccc(C(=O)OCC(=O)NCc2ccco2)c1	2	4	1	-9	-1	.	.
N#Cc1ccsc1NC(=O)c1ccc(Cl)c([N+](=O)[O-])c1	-3	6	15	-9	22*	18	12
Cc1cccc(C(=O)Nc2cccc(C(=O)N/N=C/c3ccncc3)c2)c1	48	13	0	-4	2	.	.
CC(c1ccc(Cl)cc1)N(CCN(C)C)c1ccccn1 (stereo not drawn)	-9	1	.	.	.	.	.
CSc1nc(-c2ccccc2)c(-c2ccccc2)[nH]1	-5	0	18	-20	23*	-1	0
COc1ccc(C(=O)N2CCCCC2c2cc(C(=O)Nc3cccc(C#N)c3)no2)cc1 (stereo not drawn)	11	7	.	.	.	.	.
CNC[C@H](Cc1ccccc1)NC[C@@H](Cc1cccc2ccccc12)NCCc1ccc(C)cc1	50*	43*	7	-9	21*	10	9
